ChEMBL document CHEMBL1177701, “Synthesis, biological evaluation, and structure-activity relationships of dithiolethiones as inducers of cytoprotective phase 2 enzymes” (J Med Chem, 2010)
Each block holds one compound with its values, some of them ahead of it. The source made the active and inactive calls. The calls are words filed in the database; no cut-off is given here.

What was measured:
Rattus norvegicus [1] = assay: Ex vivo induction of NQO1 in Sprague-Dawley rat liver at 7.5 umol/kg/day, po for 10 days measured on day 11 relative to control; type: functional
Outline: (§1)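 Organs taken from the same rats used for the bladder study: female Sprague-Dawley, compound at 7.5 µmol/kg/day by gavage or soya oil for 10 days, killed on day 11. GI contents rinsed out under cold water and tissues stored at −80°C. Homogenized in 0.2% Triton X-100 and centrifuged. Supernatant NQO1 activity measured by the Ernster method, expressed as treated/control.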

Rattus norvegicus [2] = assay: Ex vivo induction of NQO1 in Sprague-Dawley rat jejunum at 7.5 umol/kg/day, po for 10 days measured on day 11 relative to control; type: functional; outline: as §1
Rattus norvegicus [3] = assay: Ex vivo induction of NQO1 in Sprague-Dawley rat ileum at 7.5 umol/kg/day, po for 10 days measured on day 11 relative to control; type: functional; outline: as §1
Rattus norvegicus [4] = assay: Ex vivo induction of NQO1 in Sprague-Dawley rat lung at 7.5 umol/kg/day, po for 10 days measured on day 11 relative to control; type: functional; outline: as §1
Rattus norvegicus [5] = assay: Ex vivo induction of NQO1 in Sprague-Dawley rat duodenum at 7.5 umol/kg/day, po for 10 days measured on day 11 relative to control; type: functional; outline: as §1
Rattus norvegicus [6] = assay: Ex vivo induction of GST in Sprague-Dawley rat bladder at 7.5 umol/kg/day, po for 10 days measured on day 11 relative to control; type: functional
Outline: (§2)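 Female Sprague-Dawley rats, 6 per group, gavaged with compound at 7.5 µmol/kg/day or soya oil for 10 days and killed on day 11. Bladder homogenized in ice-cold 0.2% Triton X-100 and cleared by centrifugation. NQO1 activity measured by the Ernster method, GST by the Habig method. Reported as treated/control mean ± SEM, ANOVA with Student-Newman-Keuls test.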

Rattus norvegicus [7] = assay: Ex vivo induction of NQO1 in Sprague-Dawley rat colon at 7.5 umol/kg/day, po for 10 days measured on day 11 relative to control; type: functional; outline: as §1
Rattus norvegicus [8] = assay: Ex vivo induction of NQO1 in Sprague-Dawley rat stomach at 7.5 umol/kg/day, po for 10 days measured on day 11 relative to control; type: functional; outline: as §1
Rattus norvegicus [9] = assay: Ex vivo induction of NQO1 in Sprague-Dawley rat kidney at 7.5 umol/kg/day, po for 10 days measured on day 11 relative to control; type: functional; outline: as §1
Rattus norvegicus [10] = assay: Ex vivo induction of NQO1 in Sprague-Dawley rat bladder at 7.5 umol/kg/day, po for 10 days measured on day 11 relative to control; type: functional; outline: as §2
[11] = target: T1, Nuclear factor erythroid 2-related factor 2 (Rattus norvegicus) (UniProt O54968); assay: Induction of Nrf-mediated GST-mu protein expression in wild type rat NBT2 cells at 25 uM after 24 hrs Western blot analysis; type: functional, cell-based
T1 sequence (whole entry): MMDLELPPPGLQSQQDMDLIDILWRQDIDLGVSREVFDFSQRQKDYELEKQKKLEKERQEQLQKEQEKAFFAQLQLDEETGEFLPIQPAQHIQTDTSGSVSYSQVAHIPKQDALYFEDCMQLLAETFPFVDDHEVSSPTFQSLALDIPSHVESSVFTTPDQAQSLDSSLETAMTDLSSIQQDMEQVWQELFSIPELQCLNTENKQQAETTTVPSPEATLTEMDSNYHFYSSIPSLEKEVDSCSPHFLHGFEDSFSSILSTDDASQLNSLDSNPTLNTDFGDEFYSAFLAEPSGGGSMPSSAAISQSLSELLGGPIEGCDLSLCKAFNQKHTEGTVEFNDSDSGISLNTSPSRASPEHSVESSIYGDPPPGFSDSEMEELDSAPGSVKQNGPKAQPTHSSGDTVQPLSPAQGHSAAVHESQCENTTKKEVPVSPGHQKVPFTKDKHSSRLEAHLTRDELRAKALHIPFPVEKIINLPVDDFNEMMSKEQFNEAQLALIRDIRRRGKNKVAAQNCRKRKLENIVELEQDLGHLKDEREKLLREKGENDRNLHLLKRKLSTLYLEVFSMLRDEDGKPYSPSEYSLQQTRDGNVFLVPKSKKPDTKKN
Outline: (§3)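 NBT-II cells transfected with Nrf2 stealth RNAi or control RNAi (0.584 nmol per dish, lipofectamine 2000) for 48 h. Then treated with compound at 25 µM or vehicle for 24 h, with 0.1% DMSO final. Lysates analyzed by Western blot for Nrf2, GCL, GST-α, GST-μ and NQO1, with GAPDH as loading control.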

NBT2 [12] = assay: Induction of GST-pi protein expression in rat NBT2 cells at 25 to 50 uM after 24 hrs by Western blot analysis; type: functional, cell-based
Outline: (§4)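 NBT-II rat bladder carcinoma cells grown in MEM with 10% FBS. Plated overnight, then exposed to compound at 25 or 50 µM for 24 h, with 0.1% DMSO final. Cells trypsinized, lysed with 1 mM PMSF and sonicated. 25-40 µg protein taken for Western blot, GAPDH as loading control. At least two experiments.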

NBT2 [13] = assay: Induction of GST-alpha protein expression in Nrf gene knockout rat NBT2 cells at 25 uM after 24 hrs Western blot analysis; type: functional, cell-based; outline: as §3
NBT2 [14] = assay: Induction of GST-alpha protein expression in rat NBT2 cells after 24 hrs by Western blot analysis; type: functional, cell-based; outline: as §4
Rattus norvegicus [15] = assay: Ex vivo induction GST-mu protein expression in Sprague-Dawley rat bladder at 7.5 umol/kg/day, po for 10 days measured on day 11 by Western blot analysis; type: functional, organism-based
Outline: (§5)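 Female Sprague-Dawley rats, 3 per group, gavaged once daily with compound at 7.5 µmol/kg or soya oil vehicle for 10 days. Killed on day 11. Bladder homogenized in 10 mM Tris-HCl pH 7.4, 0.25 M sucrose, 1 mM PMSF, 1 µg/ml leupeptin. 25-40 µg protein run by SDS-PAGE, then Western blot, with GAPDH as loading control.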

NBT2 [16] = assay: Induction of GST-mu protein expression in Nrf gene knockout rat NBT2 cells at 25 uM after 24 hrs Western blot analysis; type: functional, cell-based; outline: as §3
NBT2 [17] = assay: Induction of NQO1 protein expression in Nrf gene knockout rat NBT2 cells at 25 uM after 24 hrs Western blot analysis; type: functional, cell-based; outline: as §3
[18] = target: T1, Nuclear factor erythroid 2-related factor 2 (Rattus norvegicus); assay: Induction of Nrf-mediated GST-alpha protein expression in wild type rat NBT2 cells at 25 uM after 24 hrs Western blot analysis; type: functional, cell-based; outline: as §3
NBT2 [19] = assay: Induction of GCL protein expression in Nrf gene knockout rat NBT2 cells at 25 uM after 24 hrs Western blot analysis; type: functional, cell-based; outline: as §3
NBT2 [20] = assay: Induction of GCL protein expression in rat NBT2 cells at 25 to 50 uM after 24 hrs by Western blot analysis; type: functional, cell-based; outline: as §4
Rattus norvegicus [21] = assay: Ex vivo induction GST-pi protein expression in Sprague-Dawley rat bladder at 7.5 umol/kg/day, po for 10 days measured on day 11 by Western blot analysis; type: functional, organism-based; outline: as §5
[22] = target: T1, Nuclear factor erythroid 2-related factor 2 (Rattus norvegicus); assay: Induction of Nrf-mediated NQO1 protein expression in wild type rat NBT2 cells at 25 uM after 24 hrs Western blot analysis; type: functional, cell-based; outline: as §3
Rattus norvegicus [23] = assay: Ex vivo induction GST-alpha protein expression in Sprague-Dawley rat bladder at 7.5 umol/kg/day, po for 10 days measured on day 11 by Western blot analysis; type: functional, organism-based; outline: as §5
[24] = target: T1, Nuclear factor erythroid 2-related factor 2 (Rattus norvegicus); assay: Induction of Nrf-mediated GCL protein expression in wild type rat NBT2 cells at 25 uM after 24 hrs Western blot analysis; type: functional, cell-based; outline: as §3
NBT2 [25] = assay: Induction of GST-mu protein expression in rat NBT2 cells after 24 hrs by Western blot analysis; type: functional, cell-based; outline: as §4
[26] = target: T1, Nuclear factor erythroid 2-related factor 2 (Rattus norvegicus); assay: Induction of Nrf in wild type rat NBT2 cells at 25 uM after 24 hrs Western blot analysis; type: functional, cell-based; outline: as §3
Rattus norvegicus [27] = assay: Ex vivo induction GCL protein expression in Sprague-Dawley rat bladder at 7.5 umol/kg/day, po for 10 days measured on day 11 by Western blot analysis; type: functional, organism-based; outline: as §5
NBT2 [28] = assay: Induction of NQO1 protein expression in rat NBT2 cells after 24 hrs by Western blot analysis; type: functional, cell-based; outline: as §4
[29] = Dissociation constant, pKa of the compound; type: physicochemical

Compound: CCOC(=O)c1cssc1=S
- fold change (FC) (Rattus norvegicus [1]): 1.04
- fold change (FC) (Rattus norvegicus [2]): 1.04
- fold change (FC) (Rattus norvegicus [3]): 1.11
- fold change (FC) (Rattus norvegicus [4]): 1.21
- fold change (FC) (Rattus norvegicus [5]): 1.21
- fold change (FC) (Rattus norvegicus [6]): 2.76
- fold change (FC) (Rattus norvegicus [7]): 0.98
- fold change (FC) (Rattus norvegicus [8]): 2.15
- fold change (FC) (Rattus norvegicus [9]): 1.47
- fold change (FC) (Rattus norvegicus [10]): 4.82

Compound: S=c1ssc2c1CCC2
- fold change (FC) (Rattus norvegicus [1]): 1.26
- fold change (FC) (Rattus norvegicus [2]): 1.44
- fold change (FC) (Rattus norvegicus [3]): 1.36
- fold change (FC) (Rattus norvegicus [4]): 1.26
- fold change (FC) (Rattus norvegicus [5]): 2.82
- fold change (FC) (Rattus norvegicus [6]): 1.68
- fold change (FC) (Rattus norvegicus [7]): 1.28
- fold change (FC) (Rattus norvegicus [8]): 3.55
- fold change (FC) (Rattus norvegicus [9]): 1.87
- fold change (FC) (Rattus norvegicus [10]): 3.14

Compound: CCOC(=O)C1Cc2ssc(=S)c2C1 (configuration not stated)
- fold change (FC) (Rattus norvegicus [6]): 1.11
- fold change (FC) (Rattus norvegicus [10]): 1.23

- Activity [11]: Active
- Activity [18]: Active
- Activity [22]: Active
- Activity [24]: Active
- Activity [26]: Active
Compound: CCOC(=O)C1CCc2c1ssc2=S (configuration not stated)
- Activity (NBT2 [12]): inactive
- Activity (NBT2 [13]): inactive
- Activity (NBT2 [14]): Dose-dependent effect
- Activity (Rattus norvegicus [15]): Active
- fold change (FC) (Rattus norvegicus [1]): 1.17
- fold change (FC) (Rattus norvegicus [2]): 1.38
- Activity (NBT2 [16]): inactive
- fold change (FC) (Rattus norvegicus [3]): 1.2
- Activity (NBT2 [17]): inactive
- fold change (FC) (Rattus norvegicus [4]): 1.17
- fold change (FC) (Rattus norvegicus [5]): 1.53
- fold change (FC) (Rattus norvegicus [6]): 2.29
- Activity (NBT2 [19]): inactive
- fold change (FC) (Rattus norvegicus [7]): 1
- fold change (FC) (Rattus norvegicus [8]): 1.93
- Activity (NBT2 [20]): Active
- Activity (Rattus norvegicus [21]): inactive
- Activity (Rattus norvegicus [23]): Active
- fold change (FC) (Rattus norvegicus [9]): 1.86
- Activity (NBT2 [25]): Dose-dependent effect
- fold change (FC) (Rattus norvegicus [10]): 4.47
- Activity (Rattus norvegicus [27]): Active
- Activity (NBT2 [28]): Dose-dependent effect

Compound: Cc1cssc1=S
- fold change (FC) (Rattus norvegicus [6]): 1.23
- fold change (FC) (Rattus norvegicus [10]): 1.83

Compound: Cc1c(S)ssc1=S
- fold change (FC) (Rattus norvegicus [6]): 1.08
- fold change (FC) (Rattus norvegicus [10]): 1.29

Compound: S=c1ssc2c1CCCC2
- fold change (FC) (Rattus norvegicus [6]): 1.05
- fold change (FC) (Rattus norvegicus [10]): 1.46

Compound: S=c1ssc2c1CCCCC2
- fold change (FC) (Rattus norvegicus [6]): 1.14
- fold change (FC) (Rattus norvegicus [10]): 1.2

- pKa [29]: 1.2
Compound: O=C(O)c1cc(=S)ss1
- fold change (FC) (Rattus norvegicus [6]): 1.11
- fold change (FC) (Rattus norvegicus [10]): 1.27

Compound: CCOC(=O)c1cc(=S)ss1
- fold change (FC) (Rattus norvegicus [6]): 1.09
- fold change (FC) (Rattus norvegicus [10]): 1.13

Compound: CCOC(=O)c1c(N)ssc1=S
- fold change (FC) (Rattus norvegicus [6]): 1.25
- fold change (FC) (Rattus norvegicus [10]): 2.03

Compound: S=c1ssc2c1CCCCCC2
- fold change (FC) (Rattus norvegicus [6]): 1.11
- fold change (FC) (Rattus norvegicus [10]): 1.08
